In ChEMBL document CHEMBL3425459, “Structure-activity studies in the development of a hydrazone based inhibitor of adipose-triglyceride lipase (ATGL)” (Bioorg Med Chem, 2015):
Activity calls are given as the source filed them. The calls are words filed in the database; no cut-off is given here.

Legend:
[1] = target: T1, Patatin-like phospholipase domain-containing protein 2 (Mus musculus, UniProt Q8BJ56); assay: Inhibition of mouse recombinant ATGL expressed in African green monkey COS7 cells assessed as reduction in triglyceride hydrolase activity using radio-labelled triolein substrate incubated for 1 hr by liquid scintillation counting; assay type: cell-based, COS-7
T1 sequence (Q8BJ56 whole entry): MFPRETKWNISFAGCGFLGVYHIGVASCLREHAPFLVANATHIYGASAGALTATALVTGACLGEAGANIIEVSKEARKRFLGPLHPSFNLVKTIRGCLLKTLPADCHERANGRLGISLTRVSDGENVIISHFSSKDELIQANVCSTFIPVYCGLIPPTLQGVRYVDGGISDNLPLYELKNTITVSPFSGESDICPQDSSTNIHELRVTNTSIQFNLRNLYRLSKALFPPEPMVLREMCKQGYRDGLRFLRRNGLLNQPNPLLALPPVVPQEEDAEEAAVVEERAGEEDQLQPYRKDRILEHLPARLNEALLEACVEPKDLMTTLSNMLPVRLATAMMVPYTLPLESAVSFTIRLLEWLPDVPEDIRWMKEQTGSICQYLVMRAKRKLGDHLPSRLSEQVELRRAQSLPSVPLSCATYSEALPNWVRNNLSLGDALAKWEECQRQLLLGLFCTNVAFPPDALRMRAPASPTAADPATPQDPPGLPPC

[2] = target: T2, Patatin-like phospholipase domain-containing protein 2 (Mus musculus) (UniProt Q8BJ56); assay: Inhibition of mouse recombinant ATGL expressed in African green monkey COS7 cells assessed as reduction in triglyceride hydrolase activity at 200 uM using radio-labelled triolein substrate incubated for 1 hr by liquid scintillation counting; assay type: cell-based; conditions: COS-7
T2 sequence (whole entry): T1 sequence (Q8BJ56 whole entry)
Method in brief: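 Lysate (20 μg protein) of COS-7 cells transfected with murine ATGL DNA, sonicated in pH 7.0 sucrose/EDTA/DTT/protease-inhibitor buffer and cleared at 1000×g. Mixed 1:1 with radiolabelled triolein emulsion (prepared at 330 μM, 40,000 cpm/nmol, PC/PI, 100 mM potassium phosphate pH 7.0, 5% FA-free BSA) ± 200 μM inhibitor for 1 h at 37 °C. Released FA counted by scintillation after methanol/chloroform/heptane extraction at pH 10.5.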

Adipose tissue [3] = assay: Inhibition of lipolysis in wild type mouse white adipose tissue fat pads assessed as reduction in fatty acids release at 10 to 200 uM; assay type: functional, tissue-based
[4] = target: T3, Lipoprotein lipase (Homo sapiens) (UniProt P06858); assay: Inhibition of lipoprotein lipase (unknown origin) at 100 uM incubated for 1 hr
T3 sequence (whole entry): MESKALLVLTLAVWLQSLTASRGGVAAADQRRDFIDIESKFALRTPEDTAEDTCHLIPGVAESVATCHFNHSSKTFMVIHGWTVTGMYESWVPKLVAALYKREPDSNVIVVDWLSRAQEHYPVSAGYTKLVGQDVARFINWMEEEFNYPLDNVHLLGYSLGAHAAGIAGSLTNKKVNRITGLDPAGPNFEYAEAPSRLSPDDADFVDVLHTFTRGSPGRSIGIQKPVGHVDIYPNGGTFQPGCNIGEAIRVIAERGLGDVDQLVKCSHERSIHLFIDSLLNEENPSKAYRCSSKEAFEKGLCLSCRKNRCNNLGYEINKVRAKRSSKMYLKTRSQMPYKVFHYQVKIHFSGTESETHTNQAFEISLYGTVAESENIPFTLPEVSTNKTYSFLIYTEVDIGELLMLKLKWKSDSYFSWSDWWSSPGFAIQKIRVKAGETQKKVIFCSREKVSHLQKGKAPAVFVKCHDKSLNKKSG
Method in brief: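 Purified recombinant LPL (2 μl) was incubated with radiolabelled triolein emulsion, with or without inhibitor, for 1 h at 37 °C. The emulsion was prepared at 330 μM triolein with PC/PI in pH 7.0 phosphate and 5% BSA. Liberated fatty acids were extracted into the alkaline upper phase and quantified by liquid scintillation counting.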

[5] = Toxicity in mouse AML-12 cells at 1 to 200 uM by Tox4 test; assay type: cell-based; conditions: aml-12, 200 µM
Adipose tissue [6] = assay: Inhibition of lipolysis in hormone-sensitive lipase knock out mouse white adipose tissue fat pads assessed as reduction in fatty acids release at 10 to 200 uM; assay type: functional, tissue-based
Adipose tissue [7] = assay: Inhibition of lipolysis in adipose triglyceride lipase knock out mouse white adipose tissue fat pads assessed as reduction in fatty acids release at 10 to 200 uM; assay type: functional, tissue-based
[8] = target: T4, Monoglyceride lipase (Homo sapiens) (UniProt Q99685); assay: Inhibition of monoglyceride lipase (unknown origin) at 100 uM incubated for 1 hr
T4 sequence (whole entry): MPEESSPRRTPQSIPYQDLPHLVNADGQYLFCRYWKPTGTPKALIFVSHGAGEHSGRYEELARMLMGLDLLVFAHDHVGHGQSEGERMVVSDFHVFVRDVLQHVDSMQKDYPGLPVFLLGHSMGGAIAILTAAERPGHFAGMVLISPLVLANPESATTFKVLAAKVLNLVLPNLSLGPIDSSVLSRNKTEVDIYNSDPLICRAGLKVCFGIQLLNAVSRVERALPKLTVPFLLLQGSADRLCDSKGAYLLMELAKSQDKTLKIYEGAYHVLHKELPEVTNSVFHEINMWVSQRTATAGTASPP

C(=N\N1CCN(c2ccccc2)CC1)/c1cccc2ccccc12
IC50 [1]: 200 µM

CCCC/C=N/N1CCN(c2ccccc2)CC1
IC50 [1]: > 200 µM

CCC/C=C/C=N/N1CCN(c2ccccc2)CC1
IC50 [1]: > 200 µM

Oc1ccc(/C=N/N2CCN(c3ccccc3)CC2)cc1
IC50 [1]: 50 µM

Oc1ccc(/C=N/N2CCN(Cc3ccccc3)CC2)c(O)c1
IC50 [1]: > 200 µM

O=[N+]([O-])c1ccccc1/C=N/N1CCN(c2ccccc2)CC1
IC50 [1]: 180 µM

COc1cc(/C=N/N2CCN(c3ccccc3)CC2)cc(OC)c1OC
IC50 [1]: > 200 µM

Oc1ccccc1/C=N/N1CCN(c2ccccc2)CC1
IC50 [1]: 75 µM

CCCOc1cccc(/C=N/N2CCN(c3ccccc3)CC2)c1
Efficacy [2]: 14% | IC50 [1]: > 200 µM

O=c1[nH]c2ccc(/C=N/N3CCN(c4ccccc4)CC3)cc2[nH]1
IC50 [1]: > 200 µM

C(=N\N1CCN(c2ccccc2)CC1)/c1ccc2ccccc2c1
IC50 [1]: > 200 µM

Clc1ccc(/C=N/N2CCN(c3ccccc3)CC2)c(Cl)c1
IC50 [1]: > 200 µM

COc1ccc(/C=N/N2CCN(c3ccccc3)CC2)cc1O
IC50 [1]: 80 µM

Oc1ccc(/C=N/N2CCN(c3ccccc3)CC2)c(O)c1
inhibition (Adipose tissue [3]): Active | inhibition [4]: inactive | Activity [5]: Toxic | inhibition (Adipose tissue [6]): Active | inhibition (Adipose tissue [7]): Active | inhibition [8]: inactive

C(=N\N1CCN(c2ccccc2)CC1)/C1CCCCC1
IC50 [1]: 200 µM

Oc1ccc(/C=N/N2CCN(c3ccncc3)CC2)c(O)c1
IC50 [1]: > 200 µM

C(=N\N1CCN(c2ccccc2)CC1)/c1ccc2c(c1)OCCO2
IC50 [1]: > 200 µM

Oc1ccc(/C=N/N2CCN(c3ccccc3)CC2)cc1O
inhibition (Adipose tissue [3]): Active | inhibition (Adipose tissue [6]): Active | inhibition (Adipose tissue [7]): Active

CN(C)c1ccc(/C=N/N2CCN(c3ccccc3)CC2)cc1
IC50 [1]: > 200 µM

Cc1ccc(/C=N/N2CCN(c3ccccc3)CC2)cc1
IC50 [1]: > 200 µM

Oc1ccc(/C=N/N2CCC(Cc3ccccc3)CC2)c(O)c1
IC50 [1]: > 200 µM

COc1ccc(C(=O)NN2CCN(c3ccccc3)CC2)cc1OC
IC50 [1]: > 200 µM

Cc1cccc(N2CCN(/N=C/c3ccc(O)cc3O)CC2)c1
IC50 [1]: > 200 µM

COc1cc(/C=N/N2CCN(c3ccccc3)CC2)ccc1O
IC50 [1]: 60 µM

COc1ccc(/C=N/N2CCN(c3ccccc3)CC2)cc1OC
IC50 [1]: 100 µM

COc1cc(OC)c(OC)cc1/C=N/N1CCN(c2ccccc2)CC1
IC50 [1]: > 200 µM

CN(CCO)c1ccc(/C=N/N2CCN(c3ccccc3)CC2)cc1
IC50 [1]: > 200 µM

CCOC(=O)c1nn(-c2ccc(N(C)C)cc2)cc1O
IC50 [1]: 120 µM

N#Cc1ccccc1/C=N/N1CCN(c2ccccc2)CC1
Efficacy [2]: 60% | IC50 [1]: 120 µM

Brc1ccccc1/C=N/N1CCN(c2ccccc2)CC1
IC50 [1]: > 150 µM

Oc1ccc(/C=N/N2CCCN(c3ccccc3)CC2)c(O)c1
IC50 [1]: > 200 µM

Oc1cccc(/C=N/N2CCN(c3ccccc3)CC2)c1
IC50 [1]: 70 µM

CC(=O)Nc1ccc(/C=N/N2CCN(c3ccccc3)CC2)cc1
IC50 [1]: > 200 µM

C1=C(/C=N/N2CCN(c3ccccc3)CC2)CCCC1
IC50 [1]: 130 µM

C(=N\N1CCN(c2ccccc2)CC1)/c1ccc2ccccc2n1
IC50 [1]: > 200 µM

C(=N\N1CCN(c2ccccc2)CC1)/c1cccc(Oc2ccccc2)c1
Efficacy [2]: 24% | IC50 [1]: > 200 µM

C(=N\N1CCN(c2ccccc2)CC1)/c1ccncc1
IC50 [1]: 140 µM

Oc1ccc(/C=N/N2CCN(C3CCCC3)CC2)c(O)c1
IC50 [1]: > 200 µM

COc1ccc(NC(=O)N2CCN(c3ccccc3)CC2)cc1OC
IC50 [1]: > 200 µM

Oc1ccc(CN2CCN(c3ccccc3)CC2)cc1O
IC50 [1]: > 200 µM

C(=N\N1CCN(c2ccccc2)CC1)/c1ccccn1
IC50 [1]: > 200 µM

Oc1ccc(/C=N/N2CCN(C3CCCCC3)CC2)c(O)c1
IC50 [1]: > 200 µM

Oc1ccc(/C=N/N2CCN(CCc3ccccc3)CC2)c(O)c1
IC50 [1]: > 200 µM

Clc1ccc(/C=N/N2CCN(c3ccccc3)CC2)cc1Cl
IC50 [1]: > 200 µM

C(=N\N1CCN(c2ccccc2)CC1)/c1ccc2c(c1)OCO2
IC50 [1]: > 200 µM

C(=N\N1CCN(c2ccccc2)CC1)/c1cccnc1
IC50 [1]: > 200 µM
